In ChEMBL document CHEMBL1125418, “Antimycobacterial activity of a series of pyrazinoic acid esters” (1992) one finds MIC data, which are given here for 14 compounds.

Holding throughout (format): functional
Assay [1] relates to Mycobacterium tuberculosis variant bovis. The assay can be described thus: In vitro activity against Mycobacterium. tuberculosis (strain type-ATCC 27289).at pH 5.8. Put shortly: (§1)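 Middlebrook 7H10 agar plus 10% OADC at pH 5.8 in compartmented plates, with serial twofold dilutions from 200 to 3.12 µg/mL. Plates were prepared 24–48 h before use and stored at 4 °C. A drug-free compartment was included per isolate. Incubation was 37 °C for 4 weeks. MIC was the lowest level producing 99% (2 log) inhibition of growth.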

Assay [2] has the same test system. The assay can be described thus: In vitro activity against Mycobacterium. tuberculosis (strain type-ATCC 27289).at pH 6.6. Summed up:
(§2)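 Twofold serial dilutions (200–3.12 µg/mL) in 7H10 agar with 10% OADC enrichment at pH 6.6, in compartmented plates. Plates were stored at 4 °C and used within 24–48 h. A no-drug compartment served as control for each isolate. Plates were incubated for 4 weeks at 37 °C. MIC was the lowest concentration giving 99% (2 log) growth inhibition.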

Assay [3] has the same test system. The assay can be described thus: In vitro activity against Mycobacterium. tuberculosis (strain type-ATCC 27289)at pH 5.8. Summed up: as §1
Assay [4] shares this test system. The assay is described as follows: In vitro inhibitory activity against Mycobacterium tuberculosis (strain type-ATCC 27289). at pH 5.8. Put shortly: as §1
The test system is the same in assay [5]. The assay is described as follows: In vitro inhibitory activity against Mycobacterium tuberculosis (strain type-ATCC 27289). at pH 6.6. Summed up:
as §2

Assay [6] has the same test system. The assay can be described thus: In vitro activity against Mycobacterium. tuberculosis (strain type-ATCC 27289). at pH 6.6. Summed up:
as §2

The test system is the same in assay [7]. The assay can be described thus: In vitro activity against Mycobacterium. tuberculosis (strain type-ATCC 27289)at pH 6.6. Put shortly: as §2
Assay [8] has the same test system. The assay is described as follows: In vitro inhibitory activity against Mycobacterium. tuberculosis (strain type-ATCC 27289).at pH 5.8. Put shortly:
as §1

The test system is the same in assay [9]. The assay can be described thus: In vitro inhibitory activity against Mycobacterium. tuberculosis (strain type-ATCC 27289).at pH 6.6. Summed up: as §2
For assay [10] the test system is unchanged. The assay can be described thus: In vitro inhibitory activity against Mycobacterium tuberculosis (strain type-ATCC 27289) at pH 5.8. Summed up:
as §1

In brackets after ≈: the same amount, converted by molar mass. Bounds are passed on as bounds.

`CC(C)(C)c1ccc(OC(=O)c2cnccn2)cc1`: the MIC (in general, the lowest concentration that inhibits growth of the organism) in assay [1] amounted to 25 µg/mL (≈ 97.5 µM); in assay [2] it was 200 µg/mL (≈ 780 µM).

Regarding `O=C(OCCCl)c1cnccn1`, in [3], inhibition of growth (MIC) required 6.25 µg/mL (≈ 33.5 µM).

As to `CN(C)CCOC(=O)c1cnccn1`, the MIC in assay [4] is 12.5 µg/mL (≈ 64 µM); in assay [5], 200 µg/mL (≈ 1020 µM).

Consider `O=C(OCC(F)(F)F)c1cnccn1`, for which the results for the MIC in assay [6] and in assay [1] were > 200 µg/mL and 25 µg/mL (≈ 121 µM), respectively.

In the case of `Cc1ccc(OC(=O)c2cnccn2)cc1`, the minimum inhibitory concentration (MIC) amounted to 6.25 µg/mL (≈ 29.2 µM) in assay [1] and 50 µg/mL (≈ 233 µM) in [2].

Take `O=C(Oc1ccc([N+](=O)[O-])cc1)c1cnccn1`: the MIC in [1] was determined as 3.12 µg/mL (≈ 12.7 µM); in assay [2], 100 µg/mL (≈ 408 µM).

As for `CCCOC(=O)c1cnccn1`, the MIC in assay [1] came to 6.25 µg/mL (≈ 37.6 µM); in assay [2], 25 µg/mL (≈ 150 µM).

In the case of `O=C(Oc1c(F)c(F)c(F)c(F)c1F)c1cnccn1`, the MIC in assay [1] was found to be 12.5 µg/mL (≈ 43.1 µM); in assay [7], 100 µg/mL (≈ 345 µM).

Consider `C=CCOC(=O)c1cnccn1`, for which the MIC is < 3.12 µg/mL in assay [1] and 200 µg/mL (≈ 1220 µM) in [2].

With `O=C(Oc1ccc(-c2ccccc2)cc1)c1cnccn1`, the minimum inhibitory concentration (MIC) in [1] came out at 25 µg/mL (≈ 90.5 µM); in assay [2], 100 µg/mL (≈ 362 µM).

As for `O=C(OCCBr)c1cnccn1`, in assay [2], the MIC was > 200 µg/mL.

As to `O=C(OC(C(F)(F)F)C(F)(F)F)c1cnccn1`, the MIC in assay [1] is > 200 µg/mL.

For `NC(=O)c1cnccn1` [PYRAZINAMIDE], the MIC in assay [8] and in assay [9] was > 200 µg/mL throughout.

On to `O=C(O)c1cnccn1` [PYRAZINOIC ACID], for which the minimal inhibitory concentration (MIC) in assay [10] is 100 µg/mL (≈ 806 µM); in [5], > 200 µg/mL.
